ChEMBL document CHEMBL1833874, “Α-pyrones and diketopiperazine derivatives from the marine-derived actinomycete Nocardiopsis dassonvillei HR10-5” (J Nat Prod, 2011)
≈ marks a conversion by molar mass, not a printed value.

What was measured:
[1] = tested on: HL-60; assay: Cytotoxicity against human HL60 cells after 72 hrs by MTT assay; type: functional, cell-based; conditions: HL-60, 72 h
Method in brief: (§1)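 HL-60 cells were assayed by MTT and A549 cells by SRB. Read-out is IC50, given in μM.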

[2] = tested on: A549; assay: Cytotoxicity against human A549 cells after 24 hrs by SRB assay; type: functional; method in brief: as §1
[3] = tested on: Bacillus subtilis; assay: Antibacterial activity against Bacillus subtilis by agar dilution method; type: functional
Method in brief: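 Agar dilution, with the same panel also run against E. coli, A. aerogenes, P. aeruginosa, S. aureus and C. albicans. Read-out is the MIC, given in μM.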

MIC [3] | SMILES | IC50 [1] | IC50 [2]
 | COc1ccc(/C=C2/C(=O)N[C@@H](Cc3ccccc3)C(=O)N2C)cc1 [NOCAZINE C] | ≥ 100 µM | >=100 uM
 | COc1ccc(/C=c2/c(OC)n/c(=C\c3ccccc3)c(=O)n2C)cc1 [NOCAZINE B] | ≥ 100 µM | >=100 uM
12 µM (≈ 2.5 µg/mL) | CCc1ccc(/C(C)=C/[C@H](C)O)oc1=O [NOCAPYRONE G] | ≥ 100 µM | >=100 uM
14 µM (≈ 2.5 µg/mL) | CC/C=C(\C)c1ccc(C)c(=O)o1 [NOCAPYRONE F] | ≥ 100 µM | >=100 uM
26 µM (≈ 5 µg/mL) | CC/C=C(\C)c1ccc(CC)c(=O)o1 [NOCAPYRONE E] | ≥ 100 µM | >=100 uM
 | OC[C@@H]1COC(c2ccccc2O)=N1 [NOCAZOLINE A] | ≥ 100 µM | >=100 uM
 | COc1ccc(/C=c2\nc(OC)/c(=C/c3ccc(OC)cc3)n(C)c2=O)cc1 [NOCAZINE A] | ≥ 100 µM | >=100 uM
